Assay results: ChEMBL document CHEMBL2407075, “Sulphonamido-quinoxalines: search for anticancer agent” (Eur J Med Chem, 2013)

Columns and labels:
Type in all cases: functional
[1] = Growth inhibition of human Hs 578T cells assessed as cell growth at 10^-4 M after 48 hrs by sulforhodamine B assay; settings: read-out: Activity
How it was run: (§1)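 Five-dose screen at NCI. Cells in RPMI 1640 with 5% FBS and 2 mM L-glutamine, seeded at 5000–40,000 cells/well and grown 24 h at 37 °C, 5% CO2 before dosing, with time-zero plates TCA-fixed. Drug diluted from DMSO stock to 0.01, 0.1, 1, 10 and 100 µM final, 48 h. Cells fixed with cold TCA (10% final), stained with 0.4% SRB and read at 515 nm. Percent growth from Tz, control and test absorbances; GI50, TGI and LC50 from dose-response curves.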

IGROV-1 [2] = assay: Growth inhibition of human IGROV1 cells assessed as cell growth at 10^-4 M after 48 hrs by sulforhodamine B assay; settings: IGROV-1, 48 h, read-out: Activity; how it was run: as §1
HT-29 [3] = assay: Growth inhibition of human HT-29 cells assessed as cell growth at 10^-4 M after 48 hrs by sulforhodamine B assay; settings: HT-29, 48 h, read-out: Activity; how it was run: as §1
HOP-92 = assay: Growth inhibition of human HOP92 cells assessed as cell growth at 10^-4 M after 48 hrs by sulforhodamine B assay; settings: HOP-92, 48 h, read-out: Activity; how it was run: as §1
MDA-MB-231 = assay: Growth inhibition of human MDA-MB-231 cells assessed as cell growth at 10^-5 M after 48 hrs by sulforhodamine B assay; settings: MDA-MB-231, 48 h, read-out: Activity
UO-31 = assay: Growth inhibition of human UO31 cells assessed as cell growth at 10^-5 M after 48 hrs by sulforhodamine B assay; settings: UO-31, 48 h, read-out: Activity
SF-268 = assay: Growth inhibition of human SF268 cells assessed as cell growth at 10^-5 M after 48 hrs by sulforhodamine B assay; settings: SF-268, 48 h, read-out: Activity
HCT-15 = assay: Growth inhibition of human HCT15 cells assessed as cell growth at 10^-5 M after 48 hrs by sulforhodamine B assay; settings: HCT-15, 48 h, read-out: Activity; how it was run: as §1
[4] = Growth inhibition of human Hs 578T cells assessed as cell growth at 10^-6 M after 48 hrs by sulforhodamine B assay; settings: read-out: Activity; how it was run: as §1
SK-OV-3 = assay: Growth inhibition of human SKOV3 cells assessed as cell growth at 10^-6 M after 48 hrs by sulforhodamine B assay; settings: SK-OV-3, 48 h, read-out: Activity
OVCAR-3 = assay: Growth inhibition of human OVCAR3 cells assessed as cell growth at 10^-6 M after 48 hrs by sulforhodamine B assay; settings: OVCAR-3, 48 h, read-out: Activity
IGROV-1 [5] = assay: Growth inhibition of human IGROV1 cells assessed as cell growth at 10^-6 M after 48 hrs by sulforhodamine B assay; settings: IGROV-1, 48 h, read-out: Activity; how it was run: as §1
U-251 [6] = assay: Growth inhibition of human U251 cells assessed as cell growth at 10^-6 M after 48 hrs by sulforhodamine B assay; settings: U-251, 48 h, read-out: Activity
[7] = Growth inhibition of human HCC2998 cells assessed as cell growth at 10^-6 M after 48 hrs by sulforhodamine B assay; settings: HCC 2998, 48 h, read-out: Activity; how it was run: as §1
SR [8] = assay: Growth inhibition of human SR cells assessed as cell growth at 10^-6 M after 48 hrs by sulforhodamine B assay; settings: read-out: Activity
MCF7 = assay: Growth inhibition of human MCF7 cells assessed as cell growth at 10^-7 M after 48 hrs by sulforhodamine B assay; settings: MCF7, 48 h, read-out: Activity
A498 = assay: Growth inhibition of human A498 cells assessed as cell growth at 10^-7 M after 48 hrs by sulforhodamine B assay; settings: A498, 48 h, read-out: Activity
How it was run: (§2)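 Five-dose NCI-60 run (0.01, 0.1, 1, 10 and 100 µM, as 10-fold dilutions from a DMSO stock made at 400× the top final level). Cells were grown in RPMI 1640 with 5% FBS and 2 mM glutamine and plated for 24 h. They were then exposed for 48 h at 37 °C and 5% CO2. TCA fixation was followed by SRB staining with A515 read-out. Percent growth was taken relative to time-zero and control plates.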

[9] = Growth inhibition of human NCI-ADR-RES cells assessed as cell growth at 10^-7 M after 48 hrs by sulforhodamine B assay; settings: read-out: Activity
HT-29 [10] = assay: Growth inhibition of human HT-29 cells assessed as cell growth at 10^-7 M after 48 hrs by sulforhodamine B assay; settings: HT-29, 48 h, read-out: Activity; how it was run: as §1
NCI-H322M = assay: Growth inhibition of human NCI-H322M cells assessed as cell growth at 10^-7 M after 48 hrs by sulforhodamine B assay; settings: read-out: Activity
BT-549 = assay: Growth inhibition of human BT549 cells assessed as cell growth at 10^-8 M after 48 hrs by sulforhodamine B assay; settings: BT-549, 48 h, read-out: Activity; how it was run: as §2
OVCAR-8 = assay: Growth inhibition of human OVCAR8 cells assessed as cell growth at 10^-8 M after 48 hrs by sulforhodamine B assay; settings: OVCAR-8, 48 h, read-out: Activity
Malme-3M = assay: Growth inhibition of human MALME-3M cells assessed as cell growth at 10^-8 M after 48 hrs by sulforhodamine B assay; settings: read-out: Activity
U-251 [11] = assay: Growth inhibition of human U251 cells assessed as cell growth at 10^-8 M after 48 hrs by sulforhodamine B assay; settings: U-251, 48 h, read-out: Activity
SF-295 = assay: Growth inhibition of human SF295 cells assessed as cell growth at 10^-8 M after 48 hrs by sulforhodamine B assay; settings: SF-295, 48 h, read-out: Activity
SW-620 = assay: Growth inhibition of human SW620 cells assessed as cell growth at 10^-8 M after 48 hrs by sulforhodamine B assay; settings: SW-620, 48 h, read-out: Activity
SR [12] = assay: Growth inhibition of human SR cells assessed as cell growth at 10^-8 M after 48 hrs by sulforhodamine B assay; settings: read-out: Activity
OVCAR-5 = assay: Growth inhibition of human OVCAR5 cells after 48 hrs by sulforhodamine B assay; settings: OVCAR-5, 48 h; for CC50: read-out: LC50 (the source's name)
How it was run: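 Adherent cells in RPMI 1640 with 5% FBS and 2 mM L-glutamine were plated at 5000–40,000 cells/well and grown 24 h. Five concentrations (0.01–100 µM, DMSO stock) were added for 48 h at 37 °C. Cells were fixed with cold TCA (10% final) and stained with SRB, read at 515 nm. GI50 came from log concentration–growth curves against time-zero and control plates.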

MOLT-4 = assay: Growth inhibition of human MOLT4 cells after 48 hrs by sulforhodamine B assay; settings: MOLT-4, 48 h; for CC50: read-out: LC50 (the source's name)
How it was run: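 Leukemia suspension cells in RPMI 1640 with 5% FBS and 2 mM L-glutamine were plated at 5000–40,000 cells/well and grown 24 h. Five concentrations (0.01–100 µM) were given for 48 h at 37 °C. Settled cells were fixed with 80% TCA (16% final) and SRB-stained, read at 515 nm. GI50 came from dose–response curves against time-zero and control plates.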

O=S(=O)(Nc1ccc(Cl)cc1)c1ccc2nc(-c3ccccc3)c(-c3ccccc3)nc2c1
growth at 100 µM [1]: 59% | growth at 100 µM (IGROV-1 [2]): 73% | growth at 100 µM (HT-29 [3]): 53% | growth at 100 µM (HOP-92): 32% | growth at 10 µM (MDA-MB-231): -78% | growth at 10 µM (UO-31): 6% | growth at 10 µM (SF-268): 27% | growth at 10 µM (HCT-15): 3% | growth at 1 µM [4]: 76% | growth at 1 µM (SK-OV-3): 105% | growth at 1 µM (OVCAR-3): 94% | growth at 1 µM (IGROV-1 [5]): 93% | growth at 1 µM (U-251 [6]): 87% | growth at 1 µM [7]: 102% | growth at 1 µM (SR [8]): 81% | growth at 0.1 µM (MCF7): 95% | growth at 0.1 µM (A498): 76% | growth at 0.1 µM [9]: 102% | growth at 0.1 µM (HT-29 [10]): 100% | growth at 0.1 µM (NCI-H322M): 98% | growth at 0.01 µM (BT-549): 98% | growth at 0.01 µM (OVCAR-8): 96% | growth at 0.01 µM (Malme-3M): 106% | growth at 0.01 µM (U-251 [11]): 97% | growth at 0.01 µM (SF-295): 92% | growth at 0.01 µM (SW-620): 93% | growth at 0.01 µM (SR [12]): 92% | TGI (OVCAR-5): > 100 µM | CC50 (OVCAR-5): > 100 µM | CC50 (MOLT-4): > 100 µM

O=S(=O)(Nc1ccccn1)c1ccc2nc(-c3ccccc3)c(-c3ccccc3)nc2c1
growth at 100 µM [1]: 46% | growth at 100 µM (IGROV-1 [2]): 63% | growth at 100 µM (HT-29 [3]): 24% | growth at 100 µM (HOP-92): 1% | growth at 10 µM (MDA-MB-231): -60% | growth at 10 µM (UO-31): -5% | growth at 10 µM (SF-268): 27% | growth at 10 µM (HCT-15): 3% | growth at 1 µM [4]: 65% | growth at 1 µM (SK-OV-3): 98% | growth at 1 µM (OVCAR-3): 92% | growth at 1 µM (IGROV-1 [5]): 102% | growth at 1 µM (U-251 [6]): 84% | growth at 1 µM [7]: 100% | growth at 1 µM (SR [8]): 66% | growth at 0.1 µM (MCF7): 96% | growth at 0.1 µM (A498): 87% | growth at 0.1 µM [9]: 102% | growth at 0.1 µM (HT-29 [10]): 97% | growth at 0.1 µM (NCI-H322M): 102% | growth at 0.01 µM (BT-549): 99% | growth at 0.01 µM (OVCAR-8): 100% | growth at 0.01 µM (Malme-3M): 97% | growth at 0.01 µM (U-251 [11]): 99% | growth at 0.01 µM (SF-295): 86% | growth at 0.01 µM (SW-620): 101% | growth at 0.01 µM (SR [12]): 93% | TGI (OVCAR-5): > 100 µM | CC50 (OVCAR-5): > 100 µM | GI50 (MOLT-4): 1.89 µM | CC50 (MOLT-4): > 100 µM
